The source made the active and inactive calls. The rule behind the calls is not given here.
Experiments:
[1] = Stability of compound in human liver microsomes assessed as parent compound remaining at 1 uM measured at 10 mins in presence of NADPH; format: ADME, Microsome; settings: for remaining at 10 min, 1 µM: liver microsomes, read-out: Stabilty
How it was run: (§1)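 Test compound at 1 μM with human, mouse or rat liver microsomes (0.5 mg/ml protein) plus NADPH cofactor; final solvents 0.01% DMSO, 0.05% acetonitrile; percent parent remaining at 10 min. Verapamil, cerivastatin and warfarin as positive controls. SD given when multiple batches were tested.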

[2] = Half life in human liver microsomes at 1 uM measured at 10 mins in presence of NADPH; format: ADME, Microsome
[3] = Stability of compound in mouse liver microsomes assessed as parent compound remaining at 1 uM measured at 10 mins in presence of NADPH; format: ADME, Microsome; settings: read-out: Stabilty; how it was run: as §1
[4] = Stability of compound in rat liver microsomes assessed as parent compound remaining at 1 uM measured at 10 mins in presence of NADPH; format: ADME, Microsome; settings: liver microsomes, read-out: Stabilty; how it was run: as §1
[5] = Clearance in Sprague-Dawley rat at 2 mg/kg, iv or 10 mg/kg, po; format: ADME, organism-based; settings: in vivo
How it was run: (§2)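 Male Sprague Dawley rats dosed 2 mg/kg IV (vehicle 20% HPbCD) or 10 mg/kg PO (vehicle 0.5% Methocel); pharmacokinetic parameters derived from plasma exposure.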

[6] = Volume of distribution at steady state in Sprague-Dawley rat at 2 mg/kg, iv or 10 mg/kg, po; format: ADME, organism-based; settings: in vivo, read-out: Vdss; how it was run: as §2
[7] = Half life in Sprague-Dawley rat at 2 mg/kg, iv; format: ADME, organism-based; settings: in vivo; how it was run: as §2
[8] = AUC (0 to infinity) in Sprague-Dawley rat at 2 mg/kg, iv or 10 mg/kg, po; format: ADME, organism-based; design: dose 10 mg/kg; settings: in vivo; how it was run: as §2
[9] = Cmax in Sprague-Dawley rat at 2 mg/kg, iv or 10 mg/kg, po; format: ADME, organism-based; design: dose 10 mg/kg; settings: in vivo; how it was run: as §2
[10] = Tmax in Sprague-Dawley rat at 2 mg/kg, iv or 10 mg/kg, po; format: ADME, organism-based; settings: in vivo; how it was run: as §2
[11] = Oral bioavailability in Sprague-Dawley rat at 10 mg/kg; format: ADME, organism-based; settings: in vivo; how it was run: as §2
Rattus norvegicus [12] = experiment: Hypoglycemic activity in overnight fasted Sprague-Dawley rat assessed as percent reduction in blood glucose AUC at 1 mg/kg, po measured after 4 hrs post glucose challenge by OGTT relative to control; format: functional; design: scale not given: the % may be the effect or the level left
How it was run: (§3)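 Overnight-fasted SD rats dosed orally at 1 or 10 mg/kg in 0.5% Methocel (vehicle controls) 60 min before oral glucose challenge. […] N=8 per group; mean ± SEM; one-way ANOVA-Dunnett.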

Rattus norvegicus [13] = experiment: Hypoglycemic activity in overnight fasted Sprague-Dawley rat assessed as percent reduction in blood glucose AUC at 10 mg/kg, po measured after 4 hrs post glucose challenge by OGTT relative to control; format: functional; design: scale not given: the % may be the effect or the level left; how it was run: as §3
[14] = In vivo inhibition of SGLT1 in overnight fasted Sprague-Dawley rat assessed as amount of urinary glucose excretion assessed per 4 hrs at 1 mg/kg, po; format: functional; how it was run: as §3
[15] = In vivo inhibition of SGLT2 in overnight fasted Sprague-Dawley rat assessed as amount of urinary glucose excretion assessed per 4 hrs at 10 mg/kg, po; format: functional; how it was run: as §3
[16] = In vivo inhibition of SGLT1/2 in overnight fasted Sprague-Dawley rat assessed as amount of urinary glucose excretion assessed per 4 hrs at 1 mg/kg, po; format: functional; how it was run: as §3
Rattus norvegicus [17] = experiment: In vivo inhibition of SGLT1/2 in overnight fasted po dosed Sprague-Dawley rat assessed as reduction in blood glucose by OGTT; format: functional, organism-based; settings: dose mg/kg 1-10
[18] = target: T1, Sodium/glucose cotransporter 1 (Homo sapiens) (UniProt P13866); experiment: Inhibition of human SGLT1 expressed in CHO cells assessed as reduction in [14C]-methyl-alpha -D-glucopyranoside accumulation at 0.3 uM relative to control; format: cell-based
T1 sequence (whole entry): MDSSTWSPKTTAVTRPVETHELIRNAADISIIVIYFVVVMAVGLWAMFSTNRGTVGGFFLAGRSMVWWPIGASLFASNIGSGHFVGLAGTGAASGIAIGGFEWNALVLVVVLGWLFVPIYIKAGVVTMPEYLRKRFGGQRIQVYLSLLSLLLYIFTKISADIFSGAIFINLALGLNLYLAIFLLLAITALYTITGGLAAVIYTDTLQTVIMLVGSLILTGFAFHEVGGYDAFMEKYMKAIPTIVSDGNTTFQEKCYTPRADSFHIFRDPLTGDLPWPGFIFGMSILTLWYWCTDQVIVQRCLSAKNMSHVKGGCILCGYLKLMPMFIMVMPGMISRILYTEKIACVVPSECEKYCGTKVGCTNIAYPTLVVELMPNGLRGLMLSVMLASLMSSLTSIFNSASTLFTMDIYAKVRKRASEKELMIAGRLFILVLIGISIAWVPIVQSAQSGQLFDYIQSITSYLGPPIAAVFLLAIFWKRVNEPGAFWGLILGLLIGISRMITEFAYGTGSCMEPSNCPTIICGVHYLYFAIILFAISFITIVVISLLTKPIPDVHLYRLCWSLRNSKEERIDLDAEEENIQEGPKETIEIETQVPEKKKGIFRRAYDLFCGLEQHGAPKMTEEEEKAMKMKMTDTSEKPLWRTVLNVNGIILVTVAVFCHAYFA
How it was run: (§4)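 CHO cells expressing human SGLT1 or SGLT2; inhibition of [14C]methyl D-glucopyranoside (AMG) accumulation measured with test compound at 0.3 μM.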

[19] = target: T2, Sodium/glucose cotransporter 2 (Homo sapiens) (UniProt P31639); experiment: Inhibition of human SGLT2 expressed in CHO cells assessed as reduction in [14C]-methyl-alpha -D-glucopyranoside accumulation at 0.3 uM relative to control; format: cell-based; how it was run: as §4
T2 sequence (whole entry): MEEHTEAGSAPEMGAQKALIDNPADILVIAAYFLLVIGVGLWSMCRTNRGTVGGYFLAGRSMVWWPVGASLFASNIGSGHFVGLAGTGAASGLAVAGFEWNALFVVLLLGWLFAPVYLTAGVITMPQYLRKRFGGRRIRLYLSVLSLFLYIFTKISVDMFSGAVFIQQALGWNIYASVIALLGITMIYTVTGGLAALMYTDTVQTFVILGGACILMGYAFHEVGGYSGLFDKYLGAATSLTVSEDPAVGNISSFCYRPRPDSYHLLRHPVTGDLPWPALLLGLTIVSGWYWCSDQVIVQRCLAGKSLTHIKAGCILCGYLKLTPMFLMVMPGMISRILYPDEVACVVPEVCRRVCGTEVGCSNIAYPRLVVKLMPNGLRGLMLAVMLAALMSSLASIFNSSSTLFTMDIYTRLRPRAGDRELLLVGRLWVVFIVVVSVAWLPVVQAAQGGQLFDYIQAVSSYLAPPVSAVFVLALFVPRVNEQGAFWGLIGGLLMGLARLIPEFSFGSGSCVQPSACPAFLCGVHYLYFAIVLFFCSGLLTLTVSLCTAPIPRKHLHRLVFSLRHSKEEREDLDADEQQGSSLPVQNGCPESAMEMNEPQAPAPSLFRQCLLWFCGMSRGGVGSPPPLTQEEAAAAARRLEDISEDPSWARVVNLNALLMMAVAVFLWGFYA

[20] = Clearance in C57BL mouse at 5 mg/kg, iv or 20 mg/kg, po; format: ADME, organism-based; settings: in vivo
How it was run: (§5)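 Male C57 black mice given 5 mg/kg IV in 20% HPbCD or 20 mg/kg PO in 0.5% Methocel; plasma pharmacokinetic parameters derived from these dosings.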

[21] = Volume of distribution at steady state in C57BL mouse at 5 mg/kg, iv or 20 mg/kg, po; format: ADME, organism-based; settings: in vivo, read-out: Vdss; how it was run: as §5
[22] = Half life in C57BL mouse at 5 mg/kg, iv; format: ADME, organism-based; settings: in vivo; how it was run: as §5
[23] = AUC (0 to infinity) in C57BL mouse at 5 mg/kg, iv or 20 mg/kg, po; format: ADME, organism-based; design: dose 20 mg/kg; settings: in vivo; how it was run: as §5
[24] = Cmax in C57BL mouse at 5 mg/kg, iv or 20 mg/kg, po; format: ADME, organism-based; design: dose 20 mg/kg; settings: in vivo; how it was run: as §5
[25] = Tmax in C57BL mouse at 5 mg/kg, iv or 20 mg/kg, po; format: ADME, organism-based; settings: in vivo; how it was run: as §5
[26] = Oral bioavailability in C57BL mouse at 20 mg/kg; format: ADME, organism-based; settings: in vivo; how it was run: as §5
[27] = In vivo inhibition of SGLT1/2 in overnight fasted Sprague-Dawley rat assessed as amount of urinary glucose excretion assessed per 4 hrs at 10 mg/kg, po; format: functional; how it was run: as §3
Rattus norvegicus [28] = experiment: Hypoglycemic activity in overnight fasted po dosed Sprague-Dawley rat assessed as reduction in blood glucose treated 60 mins prior to glucose challenge by OGTT; format: functional, organism-based; settings: dose mg/kg 1-10, time 60.0 min
Rattus norvegicus [29] = experiment: Hypoglycemic activity in overnight fasted po dosed Sprague-Dawley rat assessed as reduction in blood glucose AUC treated 60 mins prior to glucose challenge and measured up to 120 mins by OGTT; format: functional, organism-based; settings: dose mg/kg 1-10, time 60.0 min
Mus musculus [30] = experiment: Antihyperglycemic activity in db/db mouse assessed as decrease in blood glucose level at 10 mg/kg, po administered as single dose measured up to 24 hrs; format: functional, organism-based; settings: time hrs <=24
How it was run: (§6)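 Male db/db mice given a single oral 10 mg/kg dose or vehicle; fed blood glucose followed up to 24 h and 24-h urinary glucose excretion collected. Mean ± SE versus vehicle controls.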

Mus musculus [31] = experiment: Antihyperglycemic activity in db/db mouse assessed as increase in urinary glucose excretion at 10 mg/kg, po administered as single dose measured up to 24 hrs; format: functional, organism-based; settings: time hrs <=24; how it was run: as §6

| Structure (SMILES) | remaining at 10 min, 1 µM [3] [%] | remaining at 10 min, 1 µM [4] [%] | clearance [5] [mL/min/kg] | Vd [6] [L/kg] | half-life [7] [h] | AUC(0-inf) [8] [ng·h/mL] | Cmax [9] [ng/mL] | Tmax [10] [h] | bioavailability [11] [%] | remaining at 10 min, 1 µM [1] [%] | Activity (Rattus norvegicus [12]) [%] | Activity (Rattus norvegicus [13]) [%] | also measured |
| --- | --- | --- | --- | --- | --- | --- | --- | --- | --- | --- | --- | --- | --- |
| COc1cc(O)c([C@@H]2O[C@H](CO)C(F)(F)[C@H](O)[C@H]2O)cc1Cc1ccc2c(c1)OCCO2 | 97 | 26 |  |  |  |  |  |  |  | 99 |  |  |  |
| C[C@]1(F)[C@H](O)[C@@H](O)[C@H](c2cc(Cc3cc4ccccc4s3)c(Cl)cc2O)O[C@@H]1CO | 105 | 15 |  |  |  |  |  |  |  | 89 |  |  |  |
| COc1cc(O)c([C@@H]2O[C@H](CO)[C@@](C)(F)[C@H](O)[C@H]2O)cc1Cc1ccc2c(c1)CCCO2 |  |  |  |  |  |  |  |  |  |  |  |  | inhibition [18]: 31%; inhibition [19]: 67% |
| COc1cc(O)c([C@@H]2O[C@H](CO)C(F)(F)[C@H](O)[C@H]2O)cc1Cc1ccc2c(c1)CCCO2 | 85 | 57 | 75.6 | 3.85 | 2.28 | 524 | 258 | 0.25 | 22.3 | 95 | 38.3 | 60.7 | clearance [20]: 19 mL/min/kg; Vd [21]: 0.96 L/kg; half-life [22]: 0.83 h; AUC(0-inf) [23]: 9160 ng·h/mL; Cmax [24]: 4680 ng/mL; Tmax [25]: 1 h; bioavailability [26]: 52.1%; Activity [16]: 0.002 g; Activity [27]: 0.2 g; inhibition (Rattus norvegicus [17]): Dose-dependent effect; Activity (Rattus norvegicus [28]): Dose-dependent effect; Activity (Rattus norvegicus [29]): Dose-dependent effect; Activity (Mus musculus [30]): Active; Activity (Mus musculus [31]): Active |

Continued, in another order:

| remaining at 10 min, 1 µM [3] [%] | remaining at 10 min, 1 µM [4] [%] | clearance [5] [mL/min/kg] | Vd [6] [L/kg] | half-life [7] [h] | AUC(0-inf) [8] [ng·h/mL] | Cmax [9] [ng/mL] | Tmax [10] [h] | bioavailability [11] [%] | remaining at 10 min, 1 µM [1] [%] | Structure (SMILES) | Activity (Rattus norvegicus [12]) [%] | Activity (Rattus norvegicus [13]) [%] | also measured |
| --- | --- | --- | --- | --- | --- | --- | --- | --- | --- | --- | --- | --- | --- |
| 106 | 94 | 3.92 | 0.91 | 3.71 | 18600 | 5240 | 0.31 | 46.8 |  | OC[C@H]1O[C@@H](c2cc(Cc3cc4ccccc4s3)c(Cl)cc2O)[C@H](O)[C@@H](O)C1(F)F | 16 | 41.4 | Stabilty ([1]; microsomes, 10 min, 1 µM): 120%; t1/2 [2]: > 3 h; Activity [14]: 0.001 g; Activity [15]: 0.005 g |
| 74 | 18 |  |  |  |  |  |  |  | 96 | OC[C@H]1O[C@@H](c2cc(Cc3ccc4c(c3)OCCO4)c(Cl)cc2O)[C@H](O)[C@@H](O)C1(F)F |  |  |  |
| 97 | 58 | 10.9 | 1.89 | 4.85 | 2700 | 549 | 0.42 | 17.4 | 90 | COc1ccc(Cc2cc([C@@H]3O[C@H](CO)C(F)(F)[C@H](O)[C@H]3O)c(O)cc2Cl)cc1 | 38.4 | 62.8 | Activity [16]: 0.099 g; inhibition (Rattus norvegicus [17]): Dose-dependent effect |
